Calls of active or inactive are those of the source. The calls are words filed in the database; no cut-off is given here.

Assay [1] has as its target Mitogen-activated protein kinase 8 (Homo sapiens, UniProt P45983). Put plainly: Inhibition of JNK1 (unknown origin) at 1 uM by Ambit Kinomescan binding assay relative to control.
The test system of assay [2] is Epidermal growth factor receptor (Homo sapiens), P00533 [UNDEFINED MUTATION]. Put plainly: Inhibition of EGFR L747-E749del/A750P mutant (unknown origin) at 1 uM by Ambit Kinomescan binding assay relative to control.
Assay [3] addresses Serine/threonine-protein kinase MRCK beta (Homo sapiens) (UniProt Q9Y5S2). The assay can be described thus: Inhibition of MRCKb in human A-375 cells at 5 uM by KiNativ Profiling analysis relative to control. The assay is classed as cell-based.
The target in assay [4] is Microtubule-associated serine/threonine-protein kinase 3 (Homo sapiens) (UniProt O60307). Put plainly: Inhibition of MAST3 Lys2 labeling site in human A-375 cells at 5 uM by KiNativ Profiling analysis relative to control. The assay is classed as cell-based.
Assay [5] has as its target Serine/threonine-protein kinase SMG1 (Homo sapiens) (UniProt Q96Q15). Put plainly: Inhibition of SMG1 ATP labeling site harbouring DTVTIHSVGGTITILPTKTKPK in human A-375 cells at 0.5 uM by KiNativ Profiling analysis relative to control. The class given is cell-based. The method in brief:
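Live A375 melanoma cells treated with compound at 5 or 0.5 μM, then lysed. Lysate kinases were labeled with a lysine-reactive ATP or ADP-biotin probe. Inhibition was read as protection of labeling sites from the probe.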

The target of assay [6] is Epidermal growth factor receptor (Homo sapiens) (UniProt P00533). Put plainly: Inhibition of EGFR ACT labeling site harbouring ITDFGLAKLLGAEEK in human A-375 cells at 5 uM by KiNativ Profiling analysis relative to control. The assay is classed as cell-based.
Assay [7] concerns the target Myosin-IIIb (Homo sapiens) (UniProt Q8WXR4). Put plainly: Inhibition of MYO3B (unknown origin) at 10 uM by Ambit Kinomescan binding assay relative to control.
The target in assay [8] is Phosphatidylinositol 4,5-bisphosphate 3-kinase catalytic subunit beta isoform (Homo sapiens) (UniProt P42338). The assay can be described thus: Inhibition of PIK3CB ATP labeling site in human Huh-7 cells at 1 uM by KiNativ Profiling analysis relative to control. The assay is classed as cell-based.
The target of assay [9] is DNA-dependent protein kinase catalytic subunit (Homo sapiens) (UniProt P78527). The assay can be described thus: Inhibition of PRKDC ATP labeling site harbouring KGGSWIQEINVAEK in human Huh-7 cells at 10 uM by KiNativ Profiling analysis relative to control. The assay is classed as cell-based.
DNA-dependent protein kinase catalytic subunit (Homo sapiens), sequence (P78527 whole entry): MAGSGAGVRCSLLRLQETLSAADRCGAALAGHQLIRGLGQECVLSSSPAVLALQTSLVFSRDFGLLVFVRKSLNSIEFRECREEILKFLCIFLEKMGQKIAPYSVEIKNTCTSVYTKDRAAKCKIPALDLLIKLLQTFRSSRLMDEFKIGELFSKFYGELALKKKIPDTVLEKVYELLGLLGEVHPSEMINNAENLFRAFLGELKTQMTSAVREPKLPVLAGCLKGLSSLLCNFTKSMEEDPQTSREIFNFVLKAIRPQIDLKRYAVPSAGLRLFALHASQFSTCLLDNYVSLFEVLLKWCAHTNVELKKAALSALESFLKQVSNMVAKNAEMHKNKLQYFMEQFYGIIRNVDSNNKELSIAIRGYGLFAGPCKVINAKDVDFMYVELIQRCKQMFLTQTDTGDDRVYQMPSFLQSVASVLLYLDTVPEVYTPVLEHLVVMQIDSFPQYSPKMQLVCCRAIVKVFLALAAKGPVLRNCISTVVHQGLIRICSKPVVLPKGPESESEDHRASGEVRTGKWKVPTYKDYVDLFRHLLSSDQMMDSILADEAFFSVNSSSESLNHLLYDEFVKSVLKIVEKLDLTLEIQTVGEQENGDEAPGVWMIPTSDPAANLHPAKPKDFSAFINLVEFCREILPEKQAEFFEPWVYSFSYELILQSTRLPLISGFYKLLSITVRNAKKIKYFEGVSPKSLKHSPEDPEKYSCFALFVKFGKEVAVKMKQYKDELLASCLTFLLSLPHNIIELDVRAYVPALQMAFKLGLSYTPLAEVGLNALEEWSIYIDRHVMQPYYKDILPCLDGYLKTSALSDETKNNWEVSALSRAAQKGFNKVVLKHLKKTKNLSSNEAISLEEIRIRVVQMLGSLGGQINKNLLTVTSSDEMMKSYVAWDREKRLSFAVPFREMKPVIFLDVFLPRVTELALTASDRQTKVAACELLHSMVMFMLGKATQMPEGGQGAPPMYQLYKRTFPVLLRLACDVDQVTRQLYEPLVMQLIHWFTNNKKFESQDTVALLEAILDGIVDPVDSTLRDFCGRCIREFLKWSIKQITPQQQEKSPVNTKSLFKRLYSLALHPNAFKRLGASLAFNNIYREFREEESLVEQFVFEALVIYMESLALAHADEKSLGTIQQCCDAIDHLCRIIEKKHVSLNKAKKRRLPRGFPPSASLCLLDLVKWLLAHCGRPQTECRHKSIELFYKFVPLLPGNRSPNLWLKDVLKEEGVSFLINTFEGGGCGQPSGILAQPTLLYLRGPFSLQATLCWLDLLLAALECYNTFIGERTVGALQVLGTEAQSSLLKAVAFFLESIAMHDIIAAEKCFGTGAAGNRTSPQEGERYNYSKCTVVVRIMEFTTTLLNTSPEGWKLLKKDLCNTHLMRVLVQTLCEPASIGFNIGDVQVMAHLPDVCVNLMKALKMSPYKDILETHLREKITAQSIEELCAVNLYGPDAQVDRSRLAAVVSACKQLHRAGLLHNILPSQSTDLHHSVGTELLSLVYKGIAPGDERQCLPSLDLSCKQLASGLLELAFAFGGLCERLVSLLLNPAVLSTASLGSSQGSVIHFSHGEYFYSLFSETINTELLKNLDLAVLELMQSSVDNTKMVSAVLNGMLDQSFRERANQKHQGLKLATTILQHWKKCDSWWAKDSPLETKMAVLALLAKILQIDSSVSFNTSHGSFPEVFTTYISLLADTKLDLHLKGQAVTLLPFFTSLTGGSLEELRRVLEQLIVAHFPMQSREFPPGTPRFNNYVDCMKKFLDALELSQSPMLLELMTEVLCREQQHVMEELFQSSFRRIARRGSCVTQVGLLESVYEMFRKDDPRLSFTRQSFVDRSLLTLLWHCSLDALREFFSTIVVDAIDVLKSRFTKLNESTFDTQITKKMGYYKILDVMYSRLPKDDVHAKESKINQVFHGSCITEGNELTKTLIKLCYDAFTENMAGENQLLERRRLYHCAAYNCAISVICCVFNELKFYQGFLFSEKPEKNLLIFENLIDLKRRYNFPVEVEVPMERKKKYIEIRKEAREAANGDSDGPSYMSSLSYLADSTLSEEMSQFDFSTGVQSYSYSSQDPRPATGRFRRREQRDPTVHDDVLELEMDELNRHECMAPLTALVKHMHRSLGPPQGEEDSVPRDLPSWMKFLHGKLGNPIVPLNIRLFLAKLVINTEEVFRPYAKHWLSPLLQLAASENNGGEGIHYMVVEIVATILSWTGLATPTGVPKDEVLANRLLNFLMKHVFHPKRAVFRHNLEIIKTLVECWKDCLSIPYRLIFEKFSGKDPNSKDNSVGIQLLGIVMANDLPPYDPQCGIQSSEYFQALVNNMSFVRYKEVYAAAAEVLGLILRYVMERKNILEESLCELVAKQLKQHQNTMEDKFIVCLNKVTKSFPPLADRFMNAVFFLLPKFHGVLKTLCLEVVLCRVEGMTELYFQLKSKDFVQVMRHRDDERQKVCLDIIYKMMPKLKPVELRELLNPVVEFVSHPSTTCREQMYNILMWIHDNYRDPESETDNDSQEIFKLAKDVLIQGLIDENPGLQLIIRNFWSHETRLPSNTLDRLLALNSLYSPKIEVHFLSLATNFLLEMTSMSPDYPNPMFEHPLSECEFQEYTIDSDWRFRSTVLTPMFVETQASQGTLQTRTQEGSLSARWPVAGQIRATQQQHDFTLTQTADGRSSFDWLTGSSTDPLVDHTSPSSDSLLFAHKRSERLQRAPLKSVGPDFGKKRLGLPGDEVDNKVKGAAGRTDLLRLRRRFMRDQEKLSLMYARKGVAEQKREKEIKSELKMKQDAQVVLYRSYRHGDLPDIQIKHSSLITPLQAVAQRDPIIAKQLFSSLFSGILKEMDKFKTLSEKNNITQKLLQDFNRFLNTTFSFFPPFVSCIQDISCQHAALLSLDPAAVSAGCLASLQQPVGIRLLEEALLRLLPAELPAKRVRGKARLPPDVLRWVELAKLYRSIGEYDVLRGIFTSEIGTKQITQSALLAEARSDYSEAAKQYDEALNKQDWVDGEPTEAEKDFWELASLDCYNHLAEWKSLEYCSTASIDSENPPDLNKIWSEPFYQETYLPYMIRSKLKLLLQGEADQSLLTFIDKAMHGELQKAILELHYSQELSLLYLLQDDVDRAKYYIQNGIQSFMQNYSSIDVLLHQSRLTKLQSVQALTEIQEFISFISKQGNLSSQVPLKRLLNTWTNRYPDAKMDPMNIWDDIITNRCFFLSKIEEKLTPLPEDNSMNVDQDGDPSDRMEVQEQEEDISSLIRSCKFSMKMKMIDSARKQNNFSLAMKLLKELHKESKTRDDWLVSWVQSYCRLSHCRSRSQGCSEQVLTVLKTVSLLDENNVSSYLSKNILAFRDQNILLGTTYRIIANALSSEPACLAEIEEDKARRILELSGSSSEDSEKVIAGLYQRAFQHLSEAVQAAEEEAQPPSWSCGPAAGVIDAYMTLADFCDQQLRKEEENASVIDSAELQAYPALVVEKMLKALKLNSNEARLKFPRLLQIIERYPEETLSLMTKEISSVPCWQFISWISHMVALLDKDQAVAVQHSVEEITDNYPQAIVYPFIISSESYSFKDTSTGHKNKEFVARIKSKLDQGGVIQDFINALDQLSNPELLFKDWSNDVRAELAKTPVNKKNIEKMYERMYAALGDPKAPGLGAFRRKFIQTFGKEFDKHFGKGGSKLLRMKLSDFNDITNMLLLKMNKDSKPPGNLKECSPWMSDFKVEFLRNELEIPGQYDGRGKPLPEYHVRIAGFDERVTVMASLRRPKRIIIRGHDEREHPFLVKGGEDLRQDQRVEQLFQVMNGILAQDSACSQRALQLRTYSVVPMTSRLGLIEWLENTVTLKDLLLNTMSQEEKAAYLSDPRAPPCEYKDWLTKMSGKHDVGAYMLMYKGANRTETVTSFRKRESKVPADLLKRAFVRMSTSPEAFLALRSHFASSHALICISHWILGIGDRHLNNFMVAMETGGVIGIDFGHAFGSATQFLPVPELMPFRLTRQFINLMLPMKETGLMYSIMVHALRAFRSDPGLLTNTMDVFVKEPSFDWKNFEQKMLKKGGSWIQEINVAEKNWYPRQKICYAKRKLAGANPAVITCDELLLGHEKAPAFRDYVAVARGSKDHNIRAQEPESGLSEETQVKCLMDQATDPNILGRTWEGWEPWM
For assay [10], the target named is T1, Mitogen-activated protein kinase kinase kinase kinase 2 (Homo sapiens) (UniProt Q12851).
T1 sequence (whole entry): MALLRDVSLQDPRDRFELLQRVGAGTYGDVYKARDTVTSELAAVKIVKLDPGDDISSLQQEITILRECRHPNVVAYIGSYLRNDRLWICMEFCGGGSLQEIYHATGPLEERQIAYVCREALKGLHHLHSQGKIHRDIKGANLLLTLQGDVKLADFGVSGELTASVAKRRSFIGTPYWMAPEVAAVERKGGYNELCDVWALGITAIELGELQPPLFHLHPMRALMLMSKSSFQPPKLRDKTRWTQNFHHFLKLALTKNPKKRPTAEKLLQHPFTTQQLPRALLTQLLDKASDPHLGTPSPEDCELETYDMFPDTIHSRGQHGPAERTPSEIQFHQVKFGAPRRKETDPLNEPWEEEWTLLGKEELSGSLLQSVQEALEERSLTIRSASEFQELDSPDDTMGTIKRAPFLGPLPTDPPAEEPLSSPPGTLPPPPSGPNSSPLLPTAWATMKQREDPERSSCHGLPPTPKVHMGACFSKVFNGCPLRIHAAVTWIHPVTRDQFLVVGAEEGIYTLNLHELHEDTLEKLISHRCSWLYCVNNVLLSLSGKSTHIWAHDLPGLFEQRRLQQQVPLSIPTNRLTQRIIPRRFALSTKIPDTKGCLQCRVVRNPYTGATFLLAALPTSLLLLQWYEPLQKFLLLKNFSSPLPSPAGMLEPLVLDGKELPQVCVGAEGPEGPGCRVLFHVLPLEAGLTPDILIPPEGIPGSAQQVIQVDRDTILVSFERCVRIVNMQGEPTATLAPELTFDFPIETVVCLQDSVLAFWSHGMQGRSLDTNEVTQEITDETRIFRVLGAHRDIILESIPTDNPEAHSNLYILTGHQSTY
The assay can be described thus: Inhibition of MAP4K2 (GCK) Lys2 labeling site in human A-375 cells at 5 uM by KiNativ Profiling analysis relative to control. The class given is cell-based.

Assay [11] has as its target Dual specificity protein kinase CLK1 (Homo sapiens) (UniProt P49759). The assay can be described thus: Inhibition of CLK1 (unknown origin) at 10 uM by Ambit Kinomescan binding assay.
Assay [12] addresses Mitogen-activated protein kinase 6 (Homo sapiens) (UniProt Q16659). Put plainly: Inhibition of ERK3 (unknown origin) at 10 uM by Ambit Kinomescan binding assay.
The target of assay [13] is Calcium/calmodulin-dependent protein kinase type 1 (Homo sapiens) (UniProt Q14012). The assay can be described thus: Inhibition of CaMK1a K1 labeling site in human Huh-7 cells at 10 uM by KiNativ Profiling analysis relative to control. The assay is classed as cell-based.
The target of assay [14] is Tyrosine-protein kinase CSK (Homo sapiens, UniProt P41240). The assay can be described thus: Inhibition of CSK (unknown origin) at 10 uM by Ambit Kinomescan binding assay relative to control.
Assay [15] has as its target Ribosomal protein S6 kinase alpha-2 (Homo sapiens) (UniProt Q15349). Put plainly: Inhibition of N-terminal RPS6KA2 kinase domain 1 (unknown origin) at 10 uM by Ambit Kinomescan binding assay.
The target in assay [16] is Calcium/calmodulin-dependent protein kinase type II subunit delta (Homo sapiens) (UniProt Q13557). Put plainly: Inhibition of CaMK2d Lys1 labeling site harbouring IPTGQEYAAKIINTK in human Huh-7 cell lysate at 1 uM by KiNativ Profiling analysis relative to control. The assay is classed as subcellular.
Assay [17] addresses Serine/threonine-protein kinase WNK1 (Homo sapiens) (UniProt Q9H4A3). Put plainly: Inhibition of Wnk1 Lys2 labeling site in human Huh-7 cell lysate at 1 uM by KiNativ Profiling analysis relative to control. The assay is classed as subcellular.

Ribosomal protein S6 kinase alpha-2 (Homo sapiens), sequence (Q15349 whole entry, the tested form may be a part): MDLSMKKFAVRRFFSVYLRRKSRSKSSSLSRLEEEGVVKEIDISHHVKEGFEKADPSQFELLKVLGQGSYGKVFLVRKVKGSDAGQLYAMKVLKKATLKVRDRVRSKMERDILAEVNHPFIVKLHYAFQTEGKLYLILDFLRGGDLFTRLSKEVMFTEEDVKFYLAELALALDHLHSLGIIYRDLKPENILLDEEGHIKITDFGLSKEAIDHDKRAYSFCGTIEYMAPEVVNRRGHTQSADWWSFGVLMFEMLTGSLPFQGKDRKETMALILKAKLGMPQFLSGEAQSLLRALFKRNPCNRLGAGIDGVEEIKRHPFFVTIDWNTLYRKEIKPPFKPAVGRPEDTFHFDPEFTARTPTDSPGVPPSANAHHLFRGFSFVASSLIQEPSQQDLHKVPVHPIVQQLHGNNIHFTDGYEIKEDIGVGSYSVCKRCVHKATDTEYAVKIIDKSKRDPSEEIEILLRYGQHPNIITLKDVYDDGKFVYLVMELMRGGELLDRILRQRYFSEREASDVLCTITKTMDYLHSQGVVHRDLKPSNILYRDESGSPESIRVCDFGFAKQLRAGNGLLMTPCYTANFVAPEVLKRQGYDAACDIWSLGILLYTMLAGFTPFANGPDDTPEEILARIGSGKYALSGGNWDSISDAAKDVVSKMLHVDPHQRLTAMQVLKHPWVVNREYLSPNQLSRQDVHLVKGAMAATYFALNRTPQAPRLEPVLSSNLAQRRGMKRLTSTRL

For `CCN1CCN(Cc2ccc(NC(=O)c3ccc(C)c(/C=C/c4cnc5[nH]ccc5c4OC)c3)cc2C(F)(F)F)CC1`, the results for the inhibition in assay [1], in assay [2] and in assay [3] were 77%, 3% and 8.4%, respectively.

Consider `CCN1CCN(Cc2ccc(NC(=O)c3ccc(C)c(Oc4ccnc5[nH]ccc45)c3)cc2C(F)(F)F)CC1`, for which the inhibition in assay [4] is 4.8%; in assay [5], -9.1%; in assay [6] it was 5.4%; in [7], 4.8%; in assay [9], 0.2%; in assay [10] it was 96.6%. Further, the inhibition in assay [13] was 48.2%; in assay [14], 0.45%. For the same compound, the inhibition result in assay [8], in assay [11], in [12] and in [15] was “inactive” each time.

For `CNc1cc(Oc2cc(C(=O)Nc3cc(N4CCN(C)CC4)cc(C(F)(F)F)c3)ccc2C)ncn1`, the inhibition in [16] is 1.4%; in assay [17], 2.7%.

One may read the inhibition as the change of the read-out against control, counted positive when it falls.

The values above are taken from ChEMBL document CHEMBL5696442, “Discovery of type II inhibitors of TGFβ-activated kinase 1 (TAK1) and mitogen-activated protein kinase kinase kinase kinase 2 (MAP4K2)” (J Med Chem, 2015).
